Reference: paper PMC8903075 (Biomaterials science, 2021)
Values after ≈ are worked out from the molar mass of the structure shown. Values belong to the molecule of their own block, whether it stands above or below them.

Columns and labels:
[1] = system: P. aeruginosa (ATCC 27853); assay: microbe, parasite or virus in culture; type: cell-based, Pseudomonas aeruginosa; settings: for MIC, Gram-negative, P. aeruginosa: ATCC 27853, 18 h
E. coli (ATCC 25922) = assay: microbe, parasite or virus in culture; type: cell-based; settings: for MIC, Gram-negative, E. coli: ATCC 25922, 18 h
[2] = system: methicillin-resistant S. aureus (MRSA) (ATCC 33591); assay: microbe, parasite or virus in culture; type: cell-based, Staphylococcus aureus; settings: for MIC, Gram-positive, MRSA: ATCC 33591, 18 h
[3] = system: methicillin-resistant S. epidermidis (MRSE) (RP62A); assay: microbe, parasite or virus in culture; type: cell-based, Staphylococcus epidermidis; settings: for MIC, Gram-positive, MRSE: methicillin-resistant (RP62A, 18 h)
MRSA [4] = assay: Fluorescence microscopy; type: cell-based, Staphylococcus aureus; settings: 12 μg mL^−1, 2 h, 37 °C
In short: (§1)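 Mid-log cultures grown at 37 °C, diluted to 1 × 10^6 CFU mL−1, exposed to test compound for 2 h at 37 °C alongside untreated controls. Cells pelleted at 3000 rpm for 15 min at 4 °C and PBS-washed. Stained with DAPI (10 μg mL−1) for 15 min on ice in the dark, washed twice, then stained the same way with PI (5 μg mL−1). Imaged under oil immersion.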

E. coli [5] = assay: Outer membrane permeability assay; type: cell-based; settings: 1 × MIC; 37 °C, 1 h; percent uptake relative to 16 mM melittin
E. coli [6] = assay: Fluorescence microscopy; type: cell-based; settings: 12 μg mL^−1, 2 h, 37 °C
In short: as §1

E. coli [7] = assay: Bacterial membrane depolarization assay, DiSC3; type: cell-based; settings: 1 × MIC, 2 × MIC and 4 × MIC; concentration-dependent; repeated three times with duplicates
MRSA [8] = assay: Transmission electron microscopy; type: cell-based, Staphylococcus aureus; settings: 12 μg mL^−1, 2 h, TSB, 37 °C
In short: (§2)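 Mid-log bacteria exposed to test compound in TSB for 2 h at 37 °C, with untreated samples as controls. Cells pelleted at 3000 rpm for 15 min, washed four times in PBS, resuspended in deionized water. A drop placed on carbon-coated Cu grids, excess blotted off, dried about 1 h. Imaged by TEM at 60 kV.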

E. coli [9] = assay: Transmission electron microscopy; type: cell-based; settings: 12 μg mL^−1, 2 h, TSB, 37 °C
In short: as §2

MRSA [10] = type: cell-based, Staphylococcus aureus; settings: 48 h, 0.094 μg mL^−1
E. coli [11] = type: cell-based; settings: 48 h, 0.188 μg mL^−1
MRSA [12] = assay: Bacterial membrane depolarization assay, DiSC3; type: cell-based, Staphylococcus aureus; settings: 1 × MIC, 2 × MIC and 4 × MIC; concentration-dependent; repeated three times with duplicates
[13] = HPLC retention time as estimate of amphiphilicity; type: physicochemical; settings: HPLC data of Table S2 in ESI, which is not in the material
MRSA [14] = assay: Time-kill assay; type: cell-based, Staphylococcus aureus; settings: 1 × 10^6 CFU mL^−1, repeated three times
In short: (§3)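 Bacteria grown overnight in TSB at 37 °C to mid-log phase and diluted to 1 × 10^6 CFU mL−1. Incubated with test compound at several concentrations, with suspensions plated on agar at set time points. Plates incubated 20 h at 37 °C before colony counting. Assay repeated three times.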

E. coli [15] = assay: Time-kill assay; type: cell-based; settings: 2 × MIC; 1 × 10^6 CFU mL^−1; repeated three times
In short: as §3

- MIC ([1]; Pseudomonas aeruginosa, ATCC27853, 18 h, read-out: MIC, Gram-negative, P. aeruginosa): 1.5 to 3 µg/mL (≈ 4.53 to 9.05 µM)
- MIC (E. coli (ATCC 25922); Escherichia coli, ATCC25922, 18 h, read-out: MIC, Gram-negative, E. coli): 0.75 to 1.5 µg/mL (≈ 2.26 to 4.53 µM)
- MIC ([2]; Staphylococcus aureus, ATCC33591|MRSA, 18 h, read-out: MIC, Gram-positive, MRSA): 0.75 to 1.5 µg/mL (≈ 2.26 to 4.53 µM)
- MIC ([3]; Staphylococcus epidermidis, MRSE, 18 h, read-out: MIC, Gram-positive, MRSE): 0.75 to 1.5 µg/mL (≈ 2.26 to 4.53 µM)
SMILES: O=C(O)c1cn(C2CC2)c2cc(N3CCNCC3)c(F)cc2c1=O [Ciprofloxacin, reference compound]

- MIC, Gram-negative, P. aeruginosa [1]: 6 to 12.5 µg/mL
- MIC, Gram-negative, E. coli (E. coli (ATCC 25922)): 3 to 6 µg/mL
- MIC, Gram-positive, MRSA [2]: 3 to 6 µg/mL
- MIC, Gram-positive, MRSE [3]: 3 to 6 µg/mL
SMILES: CCCCCCCCCCCC(=O)NCCCC[C@H](NC(=O)c1cc(NC(=O)CN(C[C@H](CCCCN)NC(=O)[C@@H](N)CCCCN)S(=O)(=O)c2ccccc2)cc(NC(=O)CN(C[C@H](CCCCN)NC(=O)[C@@H](N)CCCCN)S(=O)(=O)c2ccccc2)c1)C(N)=O [Compound 1]

- MIC, Gram-negative, E. coli (E. coli (ATCC 25922)): 6 to 12.5 µg/mL
- MIC, Gram-positive, MRSA [2]: 6 to 12.5 µg/mL
SMILES: CCCCCCCCCCCCCCCC(=O)NCCCC[C@H](NC(=O)c1cc(NC(=O)CN(C[C@H](CCCCN)NC(=O)[C@@H](N)CCCCN)S(=O)(=O)c2ccccc2)cc(NC(=O)CN(C[C@H](CCCCN)NC(=O)[C@@H](N)CCCCN)S(=O)(=O)c2ccccc2)c1)C(N)=O [Compound 2]

SMILES: CCCCCCCCCCCC(=O)NCCCC[C@H](NC(=O)c1cc(NC(=O)CN(C[C@H](CCCCN)NC(=O)[C@@H](N)CCCCN)S(=O)(=O)c2ccc(Cl)cc2)cc(NC(=O)CN(C[C@H](CCCCN)NC(=O)[C@@H](N)CCCCN)S(=O)(=O)c2ccc(Cl)cc2)c1)C(N)=O [Compound 17]
- Membrane integrity of MRSA by DAPI/PI fluorescence (MRSA [4]): compromised
- Permeabilization of E. coli outer membrane (NPN uptake) (E. coli [5]): more than 50%
- Membrane integrity of E. coli by DAPI/PI fluorescence (E. coli [6]): compromised
- MIC, Gram-negative, P. aeruginosa [1]: 3 to 6 µg/mL
- MIC, Gram-negative, E. coli (E. coli (ATCC 25922)): 3 to 6 µg/mL
- Membrane depolarization of E. coli, DiSC3(5) fluorescence (E. coli [7]): dramatic enhancement of fluorescence intensity
- MRSA cell membrane morphology by TEM (MRSA [8]): membranes have been damaged
- E. coli cell membrane morphology by TEM (E. coli [9]): membranes have been damaged
- Inhibition of biofilm formation of MRSA (MRSA [10]): ~50%
- Inhibition of biofilm formation of E. coli (E. coli [11]): around 40%
- Membrane depolarization of MRSA, DiSC3(5) fluorescence (MRSA [12]): dramatic enhancement of fluorescence intensity
- MIC, Gram-positive, MRSA [2]: 3 to 6 µg/mL
- HPLC retention time (RT), estimate of amphiphilicity [13]: 19.70 min
- Time to complete killing of MRSA (MRSA [14]; 2 × MIC): ≤ 6 h
- Time to eradicate MRSA (MRSA [14]; 8 × MIC): roughly 2 h
- Time to complete killing of E. coli (E. coli [15]): ≤ 6 h
- MIC, Gram-positive, MRSE [3]: 3 to 6 µg/mL
